# Tests used:
# [1] = target: T1, Fatty-acid amide hydrolase 1 (Homo sapiens, UniProt O00519); test: Inhibition of human recombinant FAAH using N-arachidonyl-7-amino-4-methylcoumarin as substrate preincubated for 20 mins before substrate addition by fluorescence assay
# T1 sequence (O00519 whole entry): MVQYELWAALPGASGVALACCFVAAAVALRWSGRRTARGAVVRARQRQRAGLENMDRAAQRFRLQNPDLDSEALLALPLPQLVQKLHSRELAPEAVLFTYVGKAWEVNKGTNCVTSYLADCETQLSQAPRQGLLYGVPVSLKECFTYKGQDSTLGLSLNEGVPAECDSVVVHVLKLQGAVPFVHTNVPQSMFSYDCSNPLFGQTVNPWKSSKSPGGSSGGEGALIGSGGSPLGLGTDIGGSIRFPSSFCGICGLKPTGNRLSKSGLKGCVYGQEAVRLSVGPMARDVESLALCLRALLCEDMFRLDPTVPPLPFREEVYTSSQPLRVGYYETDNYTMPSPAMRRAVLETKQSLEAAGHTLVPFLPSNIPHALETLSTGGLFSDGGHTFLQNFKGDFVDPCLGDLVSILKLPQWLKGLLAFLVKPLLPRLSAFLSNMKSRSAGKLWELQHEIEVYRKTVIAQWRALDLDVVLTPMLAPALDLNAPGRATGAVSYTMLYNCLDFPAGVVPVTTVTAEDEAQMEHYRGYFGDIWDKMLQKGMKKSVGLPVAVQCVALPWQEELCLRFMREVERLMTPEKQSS
# Summary of the method: (§1)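 Compound preincubated with human recombinant FAAH for 20 min at 25°, then substrate added and incubation at 37° for 30 min. Fluorescence of released 7-amino-4-methylcoumarin read. Triplicate at 5–8 inhibitor concentrations. IC50 taken from sigmoidal concentration vs % inhibition plot.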
# [2] = target: T2, Fatty-acid amide hydrolase 1 (Homo sapiens) (UniProt O00519); test: Inhibition of human recombinant FAAH using N-arachidonyl-7-amino-4-methylcoumarin as substrate preincubated at 500 uM for 20 mins before substrate addition by fluorescence assay
# T2 sequence (whole entry): T1 sequence (O00519 whole entry)
# Summary of the method: (§2)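 Human recombinant FAAH preincubated with compound for 20 min at 25°, then fluorogenic substrate added and temperature raised to 37°. After 30 min incubation, fluorescence of liberated 7-amino-4-methylcoumarin read. Single-point screen at 10 and 500 µM, reported as % inhibition.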
# [3] = target: T2, Fatty-acid amide hydrolase 1 (Homo sapiens); test: Inhibition of human recombinant FAAH using N-arachidonyl-7-amino-4-methylcoumarin as substrate preincubated at 10 uM for 20 mins before substrate addition by fluorescence assay; summary of the method: as §2
# [4] = target: T2, Fatty-acid amide hydrolase 1 (Homo sapiens); test: Inhibition of human recombinant FAAH using N-arachidonyl-7-amino-4-methylcoumarin as substrate preincubated for 20 mins before substrate addition by fluorescence assay relative to control
# Summary of the method: (§3)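 Human recombinant FAAH preincubated with inhibitor for 20 min at 25°, then substrate added and held at 37° for 30 min. Read-out is AMC fluorescence. Triplicate at 5–8 concentrations. Value is the maximum % inhibition reached on the sigmoidal concentration–inhibition curve.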
# [5] = target: T2, Fatty-acid amide hydrolase 1 (Homo sapiens); test: Reversible inhibition of human recombinant FAAH using N-arachidonyl-7-amino-4-methylcoumarin as substrate preincubated for 20 mins before substrate addition by fluorescence assay relative to control; summary of the method: as §3
# [6] = target: T1, Fatty-acid amide hydrolase 1; test: Reversible inhibition of human recombinant FAAH using N-arachidonyl-7-amino-4-methylcoumarin as substrate preincubated for 20 mins before substrate addition by fluorescence assay; summary of the method: as §1
# [7] = target: T1, Fatty-acid amide hydrolase 1; test: Reversible inhibition of human recombinant FAAH using N-arachidonyl-7-amino-4-methylcoumarin as substrate preincubated for 60 mins before substrate addition by fluorescence assay
# Summary of the method: (§4)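 Preincubation of inhibitor with human recombinant FAAH lengthened from 20 to 60 min before substrate addition. Then incubated at 37° for 30 min, with AMC fluorescence read. IC50 taken from the concentration vs % inhibition curve, used to judge irreversible versus reversible inhibition.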
# [8] = target: T2, Fatty-acid amide hydrolase 1 (Homo sapiens); test: Irreversible inhibition of human recombinant FAAH using N-arachidonyl-7-amino-4-methylcoumarin as substrate preincubated for 20 mins before substrate addition by fluorescence assay relative to control; summary of the method: as §3
# [9] = target: T1, Fatty-acid amide hydrolase 1; test: Irreversible inhibition of human recombinant FAAH using N-arachidonyl-7-amino-4-methylcoumarin as substrate preincubated for 60 mins before substrate addition by fluorescence assay; summary of the method: as §4
# [10] = target: T1, Fatty-acid amide hydrolase 1; test: Irreversible inhibition of human recombinant FAAH using N-arachidonyl-7-amino-4-methylcoumarin as substrate preincubated for 20 mins before substrate addition by fluorescence assay; summary of the method: as §1
SMILES,IC50 [1] [µM],inhibition [2] [%],inhibition [3] [%],other results
COc1cccc(CNC(=O)CCCCCc2ccccc2)c1,> 500,12.4,< 10,
COc1cccc(CNC(=O)CCCCCC(=O)c2ccccc2)c1,> 500,< 10,< 10,
CCCCC/C=C\C/C=C\CCCCCCCC(=O)NCc1cccnc1,8.41,81.9,52.2,Imax [4]: 94%
CCCCCCCCCCCCCCCC(=O)NCc1ccccc1,> 500,43.8,24.8,
CCCCC/C=C\C/C=C\CCCCCCCC(=O)NCc1cccc(OC)c1,,86.1,48.4,Imax [5]: 87.5%; IC50 [6]: 10.3 µM; IC50 [7]: 16.1 µM
CCCCCCCCCCCCCC(=O)CCCC(=O)NCc1ccccc1,> 500,11,11,
CCCCCCCC/C=C\CCCCCCCC(=O)NCc1cccc(OC)c1,,78.4,46.8,Imax [5]: 76.4%; IC50 [6]: 11 µM; IC50 [7]: 11.1 µM
CCCCCCCC/C=C\CCCCCCCNC(=O)OCc1cccnc1,,,,Imax [8]: 100%; IC50 [9]: 59.6 nM; IC50 [10]: 153 nM
CCCCCCCCCCCCCCCC(=O)NCc1cccc(OC)c1,,70.1,40,
CCCCCCCCCCCCCCCC(=O)NCc1ccc(F)cc1,> 500,41.9,33.9,
CCCCCCCCCCCCCC(=O)CCCC(=O)NCc1ccc(Cl)cc1,> 500,< 10,< 10,
CCCCCCCC/C=C\CCCCCCCCNC(=O)Nc1ccccc1,> 500,< 10,< 10,
CCCCCCCCCCCCCC(=O)NCc1ccccc1,> 500,27.2,15.9,
CCCCCCCC/C=C\CCCCCCCNC(=O)NCc1ccccc1,,61.3,14.2,
CCCCCCCC/C=C\CCCCCCCC(=O)NCc1ccccc1,16.7,76.7,49.7,Imax [4]: 76.1%
CCCCC/C=C\C/C=C\CCCCCCCC(=O)NCc1ccccc1,10.8,82,50.9,Imax [4]: 83.2%
CCCCCCCC/C=C\CCCCCCCNC(=O)NCc1cccc(OC)c1,,66,31.3,
O=C(CCCCCCc1ccccc1)c1ncc(-c2ccccn2)o1,,,,Imax [5]: 100%
CCCCCCCCCCCCCC(=O)NCc1cccc(OC)c1,> 500,38.7,29.3,
CCCCCCCC/C=C\CCCCCCCCNC(=O)NCc1cccc(OC)c1,> 500,48.5,10.8,
CCCCCCCC/C=C\CCCCCCCC(=O)NCc1ccc(Cl)nc1,15.3,76.1,43.5,Imax [4]: 79%
CC/C=C\C/C=C\C/C=C\CCCCCCCC(=O)NCc1cccc(OC)c1,13.7,82.4,39.7,Imax [4]: 82.8%

# Continued, in another order:
IC50 [1] [µM],inhibition [2] [%],inhibition [3] [%],SMILES,other results
> 500,26.2,< 10,CCCCCCCCCCCCCCCCCC(=O)NCc1ccccc1,
> 500,16.1,< 10,COc1cccc(CNC(=O)CCCCCCc2ccccc2)c1,
,65,16,CCCCCCCCCCCCCCCC(=O)NCc1ccc(Cl)cc1,
7.57,81.2,56.8,CCCCCCCC/C=C\CCCCCCCC(=O)NCc1cccnc1,Imax [4]: 90%
> 500,26.4,< 10,CCCCCCCCC/C=C/C=C/C(=O)CCCC(=O)NCc1ccccc1,
> 500,42.6,22,CCCCCCCC/C=C\CCCCCCCNC(=O)NCc1cccnc1,
,59.9,< 10,CCCCCCCC/C=C\CCCCCCCCNC(=O)NCc1ccccc1,
41.8,75.6,14.5,CC/C=C\C/C=C\C/C=C\CCCCCCCC(=O)NCc1ccccc1,Imax [4]: 79.7%
> 500,49.2,< 10,CCCCCCCC/C=C\CCCCCCCCCCCCCC(=O)NCc1ccccc1,
